pEC50, pIC50: −log10 of the molar value.
Key:
[1] = biological target: T1, RNA-directed RNA polymerase (Hepacivirus hominis, UniProt O39930); assay: Inhibitory potency of compound in presence of Mn2+ ion against NS5B HCV polymerase
[2] = biological target: T1, RNA-directed RNA polymerase; assay: Inhibitory potency of compound in presence of Mg2+ ion against NS5B HCV polymerase
Summary of the method: (§1)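 NS5B with C-terminal 55-residue truncation (ΔC55), expressed in E. coli and purified; 5 nM enzyme in 20 mM Tris/HCl pH 7.5, 0.05% Triton X-100, 2% glycerol, 50 mM NaCl, 1 mM DTT, 5 mM MgCl2. Enzyme preincubated 20 min at 23 °C with poly(rA)/oligo(rU) (20 µg/mL final). Started with 10 µM 3H-UTP, 30 min at 23 °C. Acid-insoluble radioactivity measured; IC50 from three-parameter logistic fit; mean of 2–4 experiments.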

[3] = system: Hepatitis C virus; assay: Tested for inhibition of HCV RNA replication in a cell-basedassay; No significant inhibition; type: functional, organism-based, Hepacivirus hominis
[4] = biological target: T1, RNA-directed RNA polymerase; assay: Inhibitory potency against NS5B HCV polymerase
Summary of the method: as §1, with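 “NS5BΔC55 (C-terminal” for “NS5B with C-terminal”, “truncation)” for “truncation (ΔC55),”, “purified to homogeneity, used at” for “purified;”, “nM” for “nM enzyme”, “counted.” for “measured;”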

[5] = biological target: T1, RNA-directed RNA polymerase; assay: Ability of compound to displace [3H]-DKA from NS5B HCV polymerase by 50%

T1 sequence (O39930 whole entry): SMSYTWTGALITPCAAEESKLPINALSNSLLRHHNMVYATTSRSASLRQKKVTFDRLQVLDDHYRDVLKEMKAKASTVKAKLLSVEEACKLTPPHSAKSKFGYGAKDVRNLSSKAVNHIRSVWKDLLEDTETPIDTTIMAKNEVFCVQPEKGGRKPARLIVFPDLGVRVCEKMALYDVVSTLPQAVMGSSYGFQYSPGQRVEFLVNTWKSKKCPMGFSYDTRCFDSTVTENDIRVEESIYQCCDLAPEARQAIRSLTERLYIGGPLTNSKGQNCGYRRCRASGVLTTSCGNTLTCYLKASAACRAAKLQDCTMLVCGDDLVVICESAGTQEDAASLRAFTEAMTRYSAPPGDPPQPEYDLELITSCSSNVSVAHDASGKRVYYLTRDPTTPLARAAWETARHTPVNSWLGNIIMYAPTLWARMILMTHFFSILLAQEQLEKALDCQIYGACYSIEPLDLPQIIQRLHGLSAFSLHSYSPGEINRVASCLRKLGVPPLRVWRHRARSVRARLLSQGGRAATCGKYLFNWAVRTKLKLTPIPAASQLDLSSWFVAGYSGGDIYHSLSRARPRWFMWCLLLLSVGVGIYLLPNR

SMILES	pIC50 [1]	pIC50 [2]	pEC50 [3]	pIC50 [4]	DC50 [5] [µM]
O=C(O)c1oc2ccccc2c(=O)c1O	5.72	4.64	< 4.30		
O=C(O)c1oc(COCc2ccccc2)cc(=O)c1O			< 4.30	< 4.00	
CCOCc1cc(=O)c(O)c(C(=O)O)o1	6.10	4.79	< 4.30	4.79	
CCN(CC)C(=O)c1cc(=O)c(O)c(C(=O)O)o1			< 4.30	< 4.00	
COC(=O)c1oc(C(=O)O)cc(=O)c1O			< 4.30	< 4.00	
O=C(O)C(=O)/C=C(\O)c1ccccc1			< 4.30		0.3
O=C(O)c1occc(=O)c1O			< 4.30	4.29	
CCNC(=O)c1cc(=O)c(O)c(C(=O)O)o1			< 4.30	4.62	
CCOC(=O)c1cc(=O)c(O)c(C(=O)OCC)o1	5.40	< 4.00	< 4.30	< 4.00	
CC(C)(C)OC(=O)c1cc(=O)c(O)c(C(=O)O)o1			< 4.30	4.44	
CCOC(=O)c1cc(=O)c(O)co1			< 4.30	< 4.00	
CCOC(=O)c1cc(=O)c(O)c(C(=O)O)o1	6.78	5.65	< 4.30	5.65	1.2
O=C(O)c1cc(=O)c(O)c(C(=O)O)o1	4.74	< 4.00	4.30	< 4.00	
